Experimental data: ChEMBL document CHEMBL1149639, “Anti-tumor agents 255: novel glycyrrhetinic acid-dehydrozingerone conjugates as cytotoxic agents” (2007)
The source made the active and inactive calls. No cut-off for these calls is given here.

Assays:
Assay type in all cases: functional
PC-3 = experiment: Cytotoxicity against human PC3 cells; settings: read-out: ED50 (the source's name)
Method in brief: (§1)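 Sulforhodamine B assay after Rubinstein et al. Cells grown at 37 °C, humidified 5% CO2, in RPMI-1640 with 10% (v/v) FBS and 100 μg/mL kanamycin. Seeding density set per line to give final A562 of 1-2.5. Stocks in DMSO, final DMSO <1% (v/v). Two-day drug exposure, absorbance at 562 nm. ED50 (50% absorbance reduction vs untreated) interpolated from dose-response. Tests in duplicate.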

DU-145 = experiment: Cytotoxicity against human DU145 cells; settings: read-out: ED50 (the source's name); method in brief: as §1
HCT-8 = experiment: Cytotoxicity against human HCT8 cells; settings: read-out: ED50 (the source's name); method in brief: as §1
A549 = experiment: Cytotoxicity against human A549 cells; settings: for EC50: read-out: ED50 (the source's name); method in brief: as §1
1A9 = experiment: Cytotoxicity against human 1A9 cells; settings: for EC50: read-out: ED50 (the source's name); method in brief: as §1
LNCaP = experiment: Cytotoxicity against human LN-Cap cells; settings: read-out: ED50 (the source's name); method in brief: as §1
KB [1] = experiment: Cytotoxicity against human KB cells; settings: for EC50: read-out: ED50 (the source's name); method in brief: as §1
[2] = (§2) Cytotoxicity against human KB-VIN cells; settings: KBVIN, read-out: ED50 (the source's name); method in brief: as §1
ZR-75-1 = experiment: Cytotoxicity against human ZR751 cells; settings: for EC50: read-out: ED50 (the source's name); method in brief: as §1
KB-VIN [3] = experiment: (§3) Cytotoxicity against human KB-VIN cells by sulforhodamine B assay; method in brief: as §1
KB [4] = experiment: Cytotoxicity against human KB cells by sulforhodamine B assay; settings: for EC50: read-out: ED50 (the source's name); method in brief: as §1
KB-VIN [5] = experiment: as §2; method in brief: as §1
[6] = as §3; settings: KBVIN, read-out: ED50 (the source's name); method in brief: as §1

Row | SMILES | EC50 (PC-3) [µM] | EC50 (DU-145) [µM] | EC50 (HCT-8) [µM] | EC50 (A549) [µM] | EC50 (1A9) [µM] | EC50 (LNCaP) [µM] | EC50 (KB [1]) [µM] | EC50 [2] [µM] | EC50 (ZR-75-1) [µM] | Activity (KB-VIN [3]) | Activity (KB [4]) | Activity (KB [1]) | Activity (KB-VIN [5]) | EC50 [6] [µM] | EC50 (KB [4]) [µM] | Activity (ZR-75-1) | Activity (A549) | Activity (1A9)
1 | COc1ccc(/C=C/C(C)=O)cc1OC(=O)[C@@]1(C)CC[C@]2(C)CC[C@]3(C)C(=CC(=O)[C@@H]4[C@@]5(C)CC[C@H](O)C(C)(C)[C@@H]5CC[C@]43C)[C@@H]2C1 | 2.8 | 9.9 | 2 | 2.8 | 1.6 | 6.5 | 0.9 | 1.9 | 1.9 |  |  |  |  |  |  |  |  | 
2 | COc1cc(/C=C/C(C)=O)ccc1O [DEHYDROZINGERONE] | > 52 | > 52 | > 52 | > 52 | 33.9 | 51 |  |  | > 52 | inactive | inactive | inactive | inactive |  |  |  |  | 
3 | COc1cccc(/C=C/C(=O)c2ccccc2)c1OC(=O)[C@@]1(C)CC[C@]2(C)CC[C@]3(C)C(=CC(=O)[C@@H]4[C@@]5(C)CC[C@H](O)C(C)(C)[C@@H]5CC[C@]43C)[C@@H]2C1 | 14.1 | > 14 | > 14 | > 14 | 13.3 | 14.1 | 9.9 |  | > 14 |  |  |  | inactive |  |  |  |  | 
4 | COc1cccc2c1C(=O)c1c(O)c3c(c(O)c1C2=O)C[C@@](O)(C(=O)CO)C[C@@H]3O[C@H]1C[C@H](N)[C@H](O)[C@H](C)O1 [DOXORUBICIN] | 0.26 | 0.15 | 1.2 | 0.18 | 0.02 | 0.04 | 0.1 | 4.97 | 0.04 |  |  |  |  |  |  |  |  | 
5 | COc1cccc(/C=C/C(C)=O)c1OC(=O)[C@@]1(C)CC[C@]2(C)CC[C@]3(C)C(=CC(=O)[C@@H]4[C@@]5(C)CC[C@H](O)C(C)(C)[C@@H]5CC[C@]43C)[C@@H]2C1 | 1.1 | 3.6 | 1.9 | 2.2 | 0.8 | 2.8 | 0.8 | 2.8 | 3 |  |  |  |  |  |  |  |  | 
6 | COc1ccc(/C=C/C(C)=O)c(OC(=O)[C@@]2(C)CC[C@]3(C)CC[C@]4(C)C(=CC(=O)[C@@H]5[C@@]6(C)CC[C@H](O)C(C)(C)[C@@H]6CC[C@]54C)[C@@H]3C2)c1 | 7.4 | > 15 | 2.6 | 15.5 | 5.9 | 1.9 | 6.2 | > 15 | > 15 |  |  |  |  |  |  |  |  | 
7 | COc1cc(/C=C/C(C)=O)ccc1OC(=O)[C@@]1(C)CC[C@]2(C)CC[C@]3(C)C(=CC(=O)[C@@H]4[C@@]5(C)CC[C@H](O)C(C)(C)[C@@H]5CC[C@]43C)[C@@H]2C1 | 1.4 | 3.1 | 1.7 | 2 | 0.9 | 0.6 | 1.6 | 2.5 | 2.8 |  |  |  |  | 2.8 | 1.7 |  |  | 
8 | COc1cc(/C=C/C(C)=O)ccc1OC(=O)[C@]12CC[C@@H](C)[C@H](C)[C@H]1C1=CC[C@@H]3[C@@]4(C)CC[C@H](O)C(C)(C)[C@@H]4CC[C@@]3(C)[C@]1(C)CC2 |  |  |  |  |  |  |  |  |  | inactive |  |  |  |  | 10.5 |  |  | 
9 | CCOc1cccc(/C=C/C(C)=O)c1OC(=O)[C@@]1(C)CC[C@]2(C)CC[C@]3(C)C(=CC(=O)[C@@H]4[C@@]5(C)CC[C@H](O)C(C)(C)[C@@H]5CC[C@]43C)[C@@H]2C1 | 3.5 | > 15 | 4.9 | 3 | 1.8 | 6.8 | 2.9 | 13.2 | 8.8 |  |  |  |  |  |  |  |  | 
10 | CCOc1cc(/C=C/C(C)=O)ccc1OC(=O)[C@@]1(C)CC[C@]2(C)CC[C@]3(C)C(=CC(=O)[C@@H]4[C@@]5(C)CC[C@H](O)C(C)(C)[C@@H]5CC[C@]43C)[C@@H]2C1 | 3.3 | 5.8 | 2.7 | 1.7 | 1.1 | 1.1 | 1.8 | 1.7 | 5.2 |  |  |  |  |  |  |  |  | 
11 | COc1cc(/C=C/C(=O)c2ccccc2)ccc1OC(=O)[C@@]1(C)CC[C@]2(C)CC[C@]3(C)C(=CC(=O)[C@@H]4[C@@]5(C)CC[C@H](O)C(C)(C)[C@@H]5CC[C@]43C)[C@@H]2C1 | > 14 | > 14 | > 14 | > 14 | > 14 | > 14 |  |  |  |  |  | inactive | inactive |  |  | inactive |  | 
12 | COc1ccc(/C=C/C(=O)c2ccccc2)cc1OC(=O)[C@@]1(C)CC[C@]2(C)CC[C@]3(C)C(=CC(=O)[C@@H]4[C@@]5(C)CC[C@H](O)C(C)(C)[C@@H]5CC[C@]43C)[C@@H]2C1 | 14.1 | > 14 | > 14 |  | > 14 | 14.1 |  |  |  |  |  | inactive | inactive |  |  | inactive | inactive | 
13 | CC(=O)/C=C/c1cccc(F)c1OC(=O)[C@@]1(C)CC[C@]2(C)CC[C@]3(C)C(=CC(=O)[C@@H]4[C@@]5(C)CC[C@H](O)C(C)(C)[C@@H]5CC[C@]43C)[C@@H]2C1 | 1.6 | 2.7 | 2.2 | 3.2 | 1.3 | 4.4 | 3 | 8.7 | 2.7 |  |  |  |  |  |  |  |  | 
14 | C[C@H]1[C@H](C)CC[C@]2(C(=O)O)CC[C@]3(C)C(=CC[C@@H]4[C@@]5(C)CC[C@H](O)C(C)(C)[C@@H]5CC[C@]43C)[C@H]12 [URSOLIC ACID] |  |  |  |  |  |  |  |  |  |  |  |  |  | 8.1 | 8.3 |  |  | 
15 | COc1cc(/C=C/C(C)=O)ccc1OC(=O)[C@]12CCC(C)(C)C[C@H]1C1=CC[C@@H]3[C@@]4(C)CC[C@H](O)C(C)(C)[C@@H]4CC[C@@]3(C)[C@]1(C)CC2 |  |  |  |  |  |  |  |  |  | inactive | inactive |  |  |  |  |  |  | 
16 | CC1(C)[C@@H](O)CC[C@]2(C)[C@H]3C(=O)C=C4[C@@H]5C[C@@](C)(C(=O)O)CC[C@]5(C)CC[C@@]4(C)[C@]3(C)CC[C@@H]12 [ENOXOLONE] | > 21 | > 21 | 19.5 |  | > 21 | > 21 | > 21 | > 21 |  | inactive | inactive |  |  |  |  | inactive | inactive | 
17 | CC1(C)CC[C@]2(C(=O)O)CC[C@]3(C)C(=CC[C@@H]4[C@@]5(C)CC[C@H](O)C(C)(C)[C@@H]5CC[C@]43C)[C@@H]2C1 |  |  |  |  |  |  |  |  |  | inactive | inactive |  |  |  |  |  |  | 
18 | COc1ccc(/C=C/C(=O)c2ccccc2)c(OC(=O)[C@@]2(C)CC[C@]3(C)CC[C@]4(C)C(=CC(=O)[C@@H]5[C@@]6(C)CC[C@H](O)C(C)(C)[C@@H]6CC[C@]54C)[C@@H]3C2)c1 | > 14 | 13 | > 14 |  |  | > 14 | > 14 | > 14 |  |  |  |  |  |  |  | inactive | inactive | inactive
